Source: PubChem (Broad Institute)
Most compounds without a hit are left out; they make up all but 1.2% or so of the library.
NSD2 HMT inh = NSD2 (human) methyltransferase inhibition; O96028; NSD2 peptide methylation, AlphaScreen, 120 min; inhibition, % at 12.5 µM; 0.54% of 310,000 active; in the data active = inhibition above about 50%
AF4-AF9 inh = inhibitors of human MLL-AF4/AF9 interaction. AlphaScreen, biotin-AF4 peptide binding to FLAG-AF9. inhibition, % at 10 µM. 0.47% of 350,000 active. AID 651704;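 active = every replicate reaching a set inhibition limit, whatever the replicate mean, cut at about 25% in these data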
Target sequence (P42568 whole entry, looked up): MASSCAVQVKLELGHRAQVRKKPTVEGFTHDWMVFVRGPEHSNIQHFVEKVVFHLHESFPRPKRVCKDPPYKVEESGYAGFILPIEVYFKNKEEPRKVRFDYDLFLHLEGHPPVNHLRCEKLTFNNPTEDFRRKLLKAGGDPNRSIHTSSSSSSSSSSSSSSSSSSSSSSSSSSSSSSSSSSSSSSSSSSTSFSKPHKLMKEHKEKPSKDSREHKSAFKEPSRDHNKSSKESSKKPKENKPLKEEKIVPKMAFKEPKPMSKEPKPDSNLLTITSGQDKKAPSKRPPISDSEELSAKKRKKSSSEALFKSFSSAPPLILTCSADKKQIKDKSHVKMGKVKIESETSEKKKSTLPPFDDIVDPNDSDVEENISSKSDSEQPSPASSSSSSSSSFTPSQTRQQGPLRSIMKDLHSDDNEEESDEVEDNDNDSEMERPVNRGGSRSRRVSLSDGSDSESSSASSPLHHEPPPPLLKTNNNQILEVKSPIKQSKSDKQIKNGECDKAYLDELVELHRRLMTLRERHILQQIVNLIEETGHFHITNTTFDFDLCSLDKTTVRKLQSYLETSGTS
N-glyco inh = blocks N-linked glycosylation in D54 reporter cells; D54 ERlucT glycosylation luciferase reporter, 24 h; percent of 100 nM tunicamycin response; reporter increase, % at 12.5 µM; 0.23% of 360,000 active;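 active = mean luciferase reporter signal, scaled so untreated is 0 and the glycosylation-blocking control 100, at or above a set limit in every replicate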;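 note: luciferase carries N-glycosylation sites so blocking glycosylation raises the light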
RAD52 inh = inhibitors of human RAD52 DNA annealing; P43351; recombinant RAD52 DNA annealing, FRET fluorescence; inhibition, % at 18.7 µM; 0.46% of 360,000 active; AID 651710;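 active = every replicate showing at least 50% inhibition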
RAD54 branch = blocks human RAD54 Holliday junction branch migration; FAM/BHQ fluorescence; AID 602329; inhibition, % at 10.4 µM; Q92698; 0.14% of 360,000 active;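 active = mean normalized replicate activity at least 40 and at least half of replicates scoring 40 or more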;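 note: inhibitors cause a drop in the FAM fluorescence signal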
FN deposit inh = fibronectin deposition inhibition; AH1F fibroblasts, Alexa488-fibronectin deposition fluorescence, overnight; inhibition, % at 12.6 µM; 0.086% of 350,000 active;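 active = mean inhibition across replicates of 30% or more, regardless of how many single replicates reach that level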
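Material: AH1F fibroblast monolayer depositing Alexa488-labelled fibronectin into matrix / Amount: 10000 AH1F cells per well / Signal: fluorescence 485/525 nm / Medium: DMEM, 2% serum / Compound: single dose, pinned / Incubation: 1 h cell adhesion before compound, then overnight fibronectin incubation / Reagent: Alexa488-FN, 24 nM final / Read-out: inhibition of fibronectin deposition signal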
Of the large screens only hits and unclear results are named; the others gave an inactive call.

O=C(c1ccncc1)N1CC(=O)N2[C@H](C1)[C@@H](c1ccc(-c3ccccc3F)cc1)[C@@H]2CO	none (no result: NSD2 HMT inh, N-glyco inh, RAD54 branch, FN deposit inh)
COc1ccc(NC(=O)Nc2ccc3c(c2)C(=O)N([C@H](C)CO)C[C@@H](C)[C@@H](CN(C)Cc2ccccc2)OCCCC[C@@H](C)O3)cc1	none (no result: NSD2 HMT inh, N-glyco inh)
O=C(NCC(=O)N1CCCC(C(F)(F)F)C1)c1cccs1 (centres undefined)	AF4-AF9 inh 33
CCC(=O)N(C)C[C@H]1Oc2ncc(C3=CCCC3)cc2C(=O)N([C@H](C)CO)C[C@@H]1C	none (no result: NSD2 HMT inh, N-glyco inh)
Cn1c(=O)[nH]c(=O)c2c1nc(NN)n2CCOc1ccccc1	N-glyco inh 61.4
O=C(COc1ccc(S(=O)(=O)N2CCOCC2)cc1Cl)N1CCCC1	AF4-AF9 inh 42
CN(C)CCNc1cccc2sc3ccc(O)cc3c(=O)c12	AF4-AF9 inh 38, N-glyco inh 107 (no result: RAD54 branch)
N#C[C@@H]1[C@@H](c2ccc(-c3ccc(F)cc3)cc2)[C@H](CO)N1c1nc(-c2ccccc2)cs1	none (no result: NSD2 HMT inh, N-glyco inh)
Cc1cccc(-c2ccc(C3[C@@H]4CN(C(=O)Nc5ccccc5)C[C@H]3N4)cc2)c1 (some centres undefined)	none (no result: NSD2 HMT inh, AF4-AF9 inh, N-glyco inh, RAD52 inh, RAD54 branch)
Cc1ccnc2nc(C(=O)Nc3cc(Cl)ccc3N3CCOCC3)nn12	N-glyco inh 41.0 (no result: AF4-AF9 inh, RAD52 inh, FN deposit inh)
COc1ccc(C2c3c(ncn(CCCO)c3=N)Oc3ccc4ccccc4c32)cc1 (centres undefined)	none
O=C(Nc1ccccc1N1CCOCC1)c1ccc2nc[nH]c2c1	N-glyco inh 27
O=C1c2ccccc2C(=O)c2c1cccc2N1CCCC1	AF4-AF9 inh 40
Cn1cc(C=C2C(=O)OC3(CCCCC3)OC2=O)c2ccccc21	AF4-AF9 inh 26
CC1CCN(S(=O)(=O)c2ccc(NC(=O)Cn3nnc(-c4ccccc4)n3)cc2)CC1	N-glyco inh 47 (no result: NSD2 HMT inh, AF4-AF9 inh, RAD52 inh)
N#C[C@H]1[C@H](c2ccccc2C2=CCCCC2)[C@@H](CO)N1S(=O)(=O)c1ccccc1	FN deposit inh 67 (no result: NSD2 HMT inh, N-glyco inh, RAD54 branch)
C[C@@H]1CN([C@H](C)CO)C(=O)Cc2cc(NC(=O)Nc3cccc4ccccc34)ccc2O[C@@H]1CN(C)Cc1ccc(Oc2ccccc2)cc1	none (no result: NSD2 HMT inh, N-glyco inh, FN deposit inh)
COc1ccc(-c2csc3ncnc(NCCCO)c23)cc1	none
COCCNC(=O)C[C@@H]1CC[C@@H]2[C@H](COc3ccc(NC(=O)c4cnccn4)cc3C(=O)N2C)O1	none (no result: NSD2 HMT inh, N-glyco inh)
COc1ccc2c3c(n(C)c2c1)[C@H](CO)NCC31CCN(S(=O)(=O)c2cccc(C)c2)CC1	RAD52 inh 55 (no result: NSD2 HMT inh, N-glyco inh, RAD54 branch)
O=[N+]([O-])c1ccccc1-c1ccc(/C=N/n2cnnc2)o1	none (no result: AF4-AF9 inh, RAD52 inh, FN deposit inh)
COc1ccc(/C=C/c2ccc3cccc(O)c3n2)c(OC)c1OC	FN deposit inh 35
Cc1oc2ccc(O)cc2c1C(=O)c1ccc(Br)cc1	FN deposit inh 34 (no result: RAD54 branch)
COc1ccc(CNC(=O)C[C@@H]2CC[C@@H]3[C@H](COc4ccc(NC(=O)C5CC5)cc4C(=O)N3C)O2)cc1	none (no result: NSD2 HMT inh, N-glyco inh)
O=C1C=C(O)c2cccc(O)c2C1=O	none (no result: NSD2 HMT inh, FN deposit inh)
C[C@@H]1CN([C@H](C)CO)C(=O)c2cc(NC(=O)C3CCCCC3)ccc2O[C@H]1CN(C)C(=O)Nc1ccc(F)cc1	none (no result: NSD2 HMT inh, N-glyco inh, FN deposit inh)
Cc1ccc(-n2ncc3c(=O)n(CC(=O)OCc4ccccc4)cnc32)cc1	none (no result: AF4-AF9 inh, RAD52 inh, FN deposit inh)
Cc1cccc(-c2ccc([C@H]3[C@@H](CO)N4CCCCN(C(=O)c5ccc6c(c5)OCO6)C[C@H]34)cc2)c1	none (no result: NSD2 HMT inh, N-glyco inh, FN deposit inh)
COCCCn1c(=N)c(C(N)=S)cc2c(=O)n3cccc(C)c3nc21	none
O=C(Nc1cccc(F)c1)N1C[C@@H]2N[C@H](C1)C2c1ccc(-c2ccc(F)cc2)cc1 (some centres undefined)	RAD52 inh 51 (no result: NSD2 HMT inh, N-glyco inh, RAD54 branch)
